Measurements reported in ChEMBL document CHEMBL1122293, “Synthesis, evaluation of chemical reactivity, and murine antineoplastic activity of 2-hydroxy-5-(3,4-dichlorophenyl)-6,7-bis(hydroxymethyl)-2,3-dihydro-1H- pyrrolizine bis(2-propylcarbamate) and 2-acyloxy derivatives as potential water-soluble prodrugs” (J Med Chem, 1983).
In brackets after ≈: the same amount, converted by molar mass.

Assays:
B16 [1] = assay: No. of cures on day 60 at 10 mg/kg (ip) against B16 melanocarcinoma in mice; assay type: functional, Mus musculus
How it was run: (§1)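 Female BDF1 mice given ip 0.5 mL of tumor brei (1.0 g tissue per 10 mL). Nine daily ip doses beginning 24 h later, as Klucel suspensions or a water/Tween-80 suspension. Acute toxicity scored day 5; survival read day 60. Cures counted per 10-animal group at day 60; weight difference reported as treated minus control (g).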

B16 [2] = assay: No. of cures on day 60 at 20 mg/kg (ip) against B16 melanocarcinoma in mice; assay type: functional, Mus musculus; how it was run: as §1
B16 [3] = assay: No. of cures on day 60 at 40 mg/kg (ip) against B16 melanocarcinoma in mice; assay type: functional, Mus musculus; how it was run: as §1
B16 [4] = assay: No. of cures on day 60 at 5 mg/kg (ip) against B16 melanocarcinoma in mice; assay type: functional, Mus musculus; how it was run: as §1
B16 [5] = assay: No. of cures on day 60 at 80 mg/kg (ip) against B16 melanocarcinoma in mice; assay type: functional, Mus musculus; how it was run: as §1
B16 [6] = assay: Median survival time of test animals compared to controls at 10 mg/kg (ip) against B16 melanocarcinoma in mice; assay type: functional, Mus musculus
How it was run: (§2)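 Female BDF1 mice received B16 tumor brei ip (0.5 mL of 1.0 g tissue per 10 mL). From 24 h later they got nine daily ip doses, suspended in Klucel or water/Tween-80. Acute toxicity was assessed on day 5 and survival was evaluated on day 60. The value is median survival as % T/C, with 10 mice per group and a positive control run in parallel.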

B16 [7] = assay: Median survival time of test animals compared to controls at 20 mg/kg (ip) against B16 melanocarcinoma in mice; assay type: functional, Mus musculus; how it was run: as §2
B16 [8] = assay: Median survival time of test animals compared to controls at 40 mg/kg (ip) against B16 melanocarcinoma in mice; assay type: functional, Mus musculus; how it was run: as §2
B16 [9] = assay: Median survival time of test animals compared to controls at 5 mg/kg (ip) against B16 melanocarcinoma in mice; assay type: functional, Mus musculus; how it was run: as §2
B16 [10] = assay: Median survival time of test animals compared to controls at 80 mg/kg (ip) against B16 melanocarcinoma in mice; assay type: functional, Mus musculus; how it was run: as §2
B16 [11] = assay: Weight difference at 10 mg/kg (ip)against B16 melanocarcinoma in mice; assay type: functional, Mus musculus; how it was run: as §1
B16 [12] = assay: Weight difference at 20 mg/kg (ip)against B16 melanocarcinoma in mice; assay type: functional, Mus musculus; how it was run: as §1
B16 [13] = assay: Weight difference at 40 mg/kg (ip)against B16 melanocarcinoma in mice; assay type: functional, Mus musculus; how it was run: as §1
B16 [14] = assay: Weight difference at 5 mg/kg (ip)against B16 melanocarcinoma in mice; assay type: functional, Mus musculus; how it was run: as §1
B16 [15] = assay: Weight difference at 80 mg/kg (ip) against B16 melanocarcinoma in mice; assay type: functional, Mus musculus; how it was run: as §1
P388 [16] = assay: Weight difference at 80 mg/kg (ip)against P388 Lymphocytic Leukemia in mice; assay type: functional, Mus musculus
How it was run: (§3)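 Male CDF1 mice inoculated ip with P388 leukemia cells. Nine daily ip doses beginning 24 h later, as suspensions in Klucel or water. Acute toxicity evaluated day 5. Weight difference reported as treated minus control (g).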

P388 [17] = assay: Median survival time of test animals compared to controls at 10 mg/kg (ip) against P388 Lymphocytic Leukemia in mice; assay type: functional, Mus musculus
How it was run: (§4)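 P388 leukemia cells were given ip to male CDF1 mice. Dosing started 24 h later: nine daily ip doses given as suspensions in Klucel (hydroxypropylcellulose) or in water. Toxicity day was day 5 and evaluation was on day 30. The value is % T/C of median survival time against untreated controls, with a parallel positive-control arm.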

P388 [18] = assay: Median survival time of test animals compared to controls at 2.5 mg/kg (ip) against P388 Lymphocytic Leukemia in mice; assay type: functional, Mus musculus
How it was run: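 P388 leukemia cells given ip to male CDF1 mice; ip dosing began 24 h later, nine daily doses, as suspensions in Klucel (hydroxypropylcellulose) or water. Acute toxicity checked on day 5. Survival read on day 30 as median survival time of treated versus control mice (% T/C). Weight difference is treated minus control, in grams.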

P388 [19] = assay: Median survival time of test animals compared to controls at 20 mg/kg (ip) against P388 Lymphocytic Leukemia in mice; assay type: functional, Mus musculus; how it was run: as §4
P388 [20] = assay: Median survival time of test animals compared to controls at 40 mg/kg (ip) against P388 Lymphocytic Leukemia in mice; assay type: functional, Mus musculus; how it was run: as §4
P388 [21] = assay: Median survival time of test animals compared to controls at 5 mg/kg (ip) against P388 Lymphocytic Leukemia in mice; assay type: functional, Mus musculus; how it was run: as §4
P388 [22] = assay: Median survival time of test animals compared to controls at 80 mg/kg (ip) against P388 Lymphocytic Leukemia in mice; assay type: functional, Mus musculus; how it was run: as §4
P388 [23] = assay: Log of the tumor cell population at the end of treatment at 10 mg/kg (ip) against P388 Lymphocytic Leukemia in mice; assay type: functional, Mus musculus
P388 [24] = assay: Log of the tumor cell population at the end of treatment at 20 mg/kg (ip) against P388 Lymphocytic Leukemia in mice; assay type: functional, Mus musculus
P388 [25] = assay: Log of the tumor cell population at the end of treatment at 40 mg/kg (ip) against P388 Lymphocytic Leukemia in mice; assay type: functional, Mus musculus
P388 [26] = assay: Log of the tumor cell population at the end of treatment at 5 mg/kg (ip) against P388 Lymphocytic Leukemia in mice; assay type: functional, Mus musculus
P388 [27] = assay: Log of the tumor cell population at the end of treatment at 80 mg/kg (ip) against P388 Lymphocytic Leukemia in mice; assay type: functional, Mus musculus
P388 [28] = assay: Weight difference at 5 mg/kg (ip)against P388 Lymphocytic Leukemia in mice; assay type: functional, Mus musculus; how it was run: as §3
P388 [29] = assay: Weight difference at 10 mg/kg (ip)against P388 Lymphocytic Leukemia in mice; assay type: functional, Mus musculus; how it was run: as §3
P388 [30] = assay: Weight difference at 2.5 mg/kg (ip)against P388 Lymphocytic Leukemia in mice; assay type: functional, Mus musculus; how it was run: as §3
P388 [31] = assay: Weight difference at 20 mg/kg (ip)against P388 Lymphocytic Leukemia in mice; assay type: functional, Mus musculus; how it was run: as §3
[32] = Water solubility of the compound; assay type: ADME; settings: read-out: S
How it was run: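 Excess bis(carbamate) (30-60 mg) in 2 mL distilled water, vortexed 10 min, filtered through Teflon wool and diluted. UV absorbance read at 291 nm. Concentration from a linear Beer's law calibration made with a salt standard (r = 0.998).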

P388 [33] = assay: Weight difference at 40 mg/kg (ip)against P388 Lymphocytic Leukemia in mice; assay type: functional, Mus musculus; how it was run: as §3
P388 [34] = assay: Weight difference at 50 mg/kg (ip)against P388 Lymphocytic Leukemia in mice; assay type: functional, Mus musculus
How it was run: (§5)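 Male CDF1 mice given 6×10^6 leukemia cells ip. Five daily ip doses beginning 24 h later, as Klucel suspension or aqueous solution. Acute toxicity on day 5; survival assessed on day 30. Weight difference reported as treated minus control (g).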

P388 [35] = assay: Median survival time of test animals compared to controls at 100 mg/kg (ip) against P388 Lymphocytic Leukemia in mice; assay type: functional, Mus musculus
How it was run: (§6)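 P388 leukemia cells were inoculated ip into male CDF1 mice. Treatment began 24 h later, given ip as five daily doses, either as a Klucel (hydroxypropylcellulose) suspension or as an aqueous solution. Acute toxicity was assessed on day 5 and results were read on day 30. The value is median survival of treated versus control mice, as % T/C.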

P388 [36] = assay: Median survival time of test animals compared to controls at 12.5 mg/kg (ip) against P388 Lymphocytic Leukemia in mice; assay type: functional, Mus musculus
How it was run: (§7)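 P388 leukemia cells inoculated ip into male CDF1 mice; ip treatment started 24 h later, five daily doses, as Klucel (hydroxypropylcellulose) suspension or aqueous solution. Acute toxicity on day 5. Day-30 median survival of treated versus control mice expressed as % T/C. Weight difference is treated minus control, in grams.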

P388 [37] = assay: Median survival time of test animals compared to controls at 25 mg/kg (ip) against P388 Lymphocytic Leukemia in mice; assay type: functional, Mus musculus; how it was run: as §6
P388 [38] = assay: Median survival time of test animals compared to controls at 50 mg/kg (ip) against P388 Lymphocytic Leukemia in mice; assay type: functional, Mus musculus; how it was run: as §6
P388 [39] = assay: Log of the tumor cell population at the end of treatment at 100 mg/kg (ip) against P388 Lymphocytic Leukemia in mice; assay type: functional, Mus musculus
P388 [40] = assay: Log of the tumor cell population at the end of treatment at 12.5 mg/kg (ip) against P388 Lymphocytic Leukemia in mice; assay type: functional, Mus musculus
P388 [41] = assay: Log of the tumor cell population at the end of treatment at 25 mg/kg (ip) against P388 Lymphocytic Leukemia in mice; assay type: functional, Mus musculus
P388 [42] = assay: Log of the tumor cell population at the end of treatment at 50 mg/kg (ip) against P388 Lymphocytic Leukemia in mice; assay type: functional, Mus musculus
P388 [43] = assay: Weight difference at 25 mg/kg (ip)against P388 Lymphocytic Leukemia in mice; assay type: functional, Mus musculus; how it was run: as §5
P388 [44] = assay: Weight difference at 100 mg/kg (ip)against P388 Lymphocytic Leukemia in mice; assay type: functional, Mus musculus; how it was run: as §5
P388 [45] = assay: Weight difference at 12.5 mg/kg (ip)against P388 Lymphocytic Leukemia in mice; assay type: functional, Mus musculus; how it was run: as §7

In the case of `CC(C)NC(=O)OCc1c(COC(=O)NC(C)C)c(-c2ccc(Cl)c(Cl)c2)n2c1CC(OC(=O)CN(C)C)C2` (centres undefined), the Cures (B16 [1]) is reported as 0, the Cures (B16 [2]) is reported as 0 and the Cures (B16 [3]) is reported as 1. The Cures (B16 [4]) was 0, the Cures (B16 [5]) was 0 and the T/C (B16 [6]) was 152%. The T/C (B16 [7]) was 152%, the T/C (B16 [8]) was 174% and the T/C (B16 [9]) was 106%. The T/C (B16 [10]) was <100%, the Weight change (B16 [11]) was 0.2 T-C and the Weight change (B16 [12]) was 0.5 g. For the same compound, the Weight change (B16 [13]) was -0.8 g, the Weight change (B16 [14]) was 0.2 g and the Weight change (B16 [15]) was -1.5 g. It also gave a Weight change (P388 [16]) of -3.4 g, a T/C (P388 [17]) of 128% and a Log cell kill (P388 [18]) of -1.96. It also gave a T/C (P388 [18]) of 101%, a T/C (P388 [19]) of 146% and a T/C (P388 [20]) of 144%. It also gave a T/C (P388 [21]) of 117%, a T/C (P388 [22]) of 110% and a Log cell kill (P388 [23]) of -1.61. The Log cell kill (P388 [24]) was -1.37, the Log cell kill (P388 [25]) was -1.41 and the Log cell kill (P388 [26]) was -1.76. The Log cell kill (P388 [27]) was -1.84, the Weight change (P388 [28]) was -1.3 g and the Weight change (P388 [29]) was -2 g. For the same compound, the Weight change (P388 [30]) was 0.1 g, the Weight change (P388 [31]) was -1.9 g and the solubility [32] was 0.0196 mM (≈ 11.4 µg/mL). For the same compound, the Weight change (P388 [33]) was -3.1 g and the half-life (Half life was determined) was 4.13 h.

For `CC(C)NC(=O)OCc1c(COC(=O)NC(C)C)c(-c2ccc(Cl)c(Cl)c2)n2c1CC(OC(=O)CCC(=O)O)C2.CN(C)c1ccncc1` (centres undefined), the Weight change (P388 [34]) was -2.2 g, the T/C (P388 [35]) was 125% and the T/C (P388 [36]) was 106%. It also gave a T/C (P388 [37]) of 107%, a T/C (P388 [38]) of 111% and a Log cell kill (P388 [39]) of -1.08. It also gave a Log cell kill (P388 [40]) of -1.45, a Log cell kill (P388 [41]) of -1.44 and a Log cell kill (P388 [42]) of -1.39. For the same compound, the Weight change (P388 [43]) was -1.2 g, the Weight change (P388 [44]) was -1.8 g and the Weight change (P388 [45]) was -1.3 g. The solubility [32] was 30 mM and the half-life (Half life was determined) was 2.55 h.
